Test results as given in PMC5634614 (Molecular imaging and biology : MIB : the official …, 2017).
Where two headings read alike, the source gives them in different places. Each block holds one compound with its values, some of them ahead of it.

Columns and labels:
[1] = molecular target: T1, TSPO (Rattus norvegicus, UniProt P16257); conditions: n = 5, prior study, ref [18], [19], cited from earlier work
[2] = molecular target: T1, TSPO; conditions: ref [18], [19], cited from earlier work
[3] = molecular target: C6-2B mitochondria (rat glioma); conditions: C6-2B mitochondria (rat glioma) with [3H]PK11195; ref [28]; cited from earlier work
[4] = Plasma protein binding; type: in vitro ADME
[5] = molecular target: T1, TSPO; assay: Radioligand displacement of [3H]PK11195 in C6 glioma cell lysate; type: binding; conditions: for TSPO binding affinity, fold greater than 1 (DPA-714): relative to 1 (DPA-714); for TSPO binding affinity, fold greater than 2 (VUIIS1008): relative to 2
[6] = molecular target: mitochondrial TSPO (mTSPO) (Mus musculus, UniProt P50637); assay: 2D 1H-15N HSQC NMR titration of TSPO with ligands; type: binding; conditions: 5.0 mM ligand, 0.2 mM TSPO in DPC
Procedure, shortened: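 15N-labeled mitochondrial TSPO was expressed in E. coli BL21(DE3) in M9 minimal medium, then solubilized and purified in DPC detergent. 2D 1H-15N HSQC spectra were recorded with and without ligand (5.0 mM) on an 800-MHz spectrometer at 42 °C. Samples held 0.2 mM TSPO in ~2 % (w/v) DPC, 25 mM MES pH 6.0 and 100 mM NaCl.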

Compound: CCc1cc(CC)n2nc(-c3ccc(OCC[18F])cc3)c(CC(=O)N(CC)CC)c2n1 [[^18F]VUIIS1008, 2-(5,7-diethyl-2-(4-(2-[(18)F]fluoroethoxy)phenyl)pyrazolo[1,5-a]pyrimidin-3-yl)-N,N-diethylacetamide]
VT (total distribution volume from kinetic parameters) ([1]; brain): 4.210 ± 1.612 | k1 ([1]; brain): 0.881 ±0.392 | k1/k2 ([1]; brain): 0.855 ± 0.325 | k2 ([1]; brain): 2.078 ± 1.666 | k3 ([1]; brain): 0.172 ± 0.070 | k3/k4 (binding potential, BPND) ([1]; brain): 4.435 ± 1.387 | k4 ([1]; brain): 0.037 ± 0.004 | VT (total distribution volume from kinetic parameters) ([1]; tumor): 25.224 ± 10.035 | k1 ([1]; tumor): 0.709 ± 0.306 | k1/k2 ([1]; tumor): 1.902 ± 0.816 | k2 ([1]; tumor): 0.442 ± 0.101 | k3 ([1]; tumor): 0.113 ±0.013 | k3/k4 (binding potential, BPND) ([1]; tumor): 12.634 ± 1.406 | k4 ([1]; tumor): 0.009 ± 0.002 | enhancement in TSPO affinity compared to 1 ([2]; prior studies): 36 fold

Compound: CCC(C)N(C)C(=O)c1cc2ccccc2c(-c2ccccc2Cl)n1 (stereo not shown) [[^3H]PK11195]
Kd [3]: 5.73 ± 2.38 nM

Compound: CCc1cc(CC)n2nc(-c3ccc(OCCF)cc3)c(CC(=O)N(CC)CC)c2n1 [VUIIS1008]
IC50 ([2]; previously reported): 0.3 nM

unbound fraction compared with DPA-714 [4]: lower unbound fraction than DPA-714 | IC50 [5]: 0.0144 nM | Ki [5]: 0.00704 nM | TSPO binding affinity, fold greater than 1 (DPA-714) [5]: 500 fold | TSPO binding affinity, fold greater than 1 (DPA-714) ([5]; listed as VUIIS1009A): approximately 500 fold | TSPO binding affinity, fold greater than 2 (VUIIS1008) [5]: 20 fold
Compound: CCc1cc(C)nc2c(CC(=O)N(CC)CC)c(-c3ccc(OCCF)cc3)nn12 [3A, N,N-diethyl-2-(7-ethyl-2-(4-(2-fluoroethoxy)-phenyl)-5-methylpyrazolo[1,5-a]pyrimidin-3-yl)acetamide]

unbound fraction compared with DPA-714 [4]: lower unbound fraction than DPA-714 | unbound fraction, difference compared with 3A [4]: 0.54% | IC50 [5]: 0.0194 nM | Ki [5]: 0.00947 nM | TSPO binding affinity, fold greater than 1 (DPA-714) [5]: 500 fold | TSPO binding affinity, fold greater than 1 (DPA-714) ([5]; listed as VUIIS1009B): approximately 500 fold | TSPO binding affinity, fold greater than 2 (VUIIS1008) [5]: 20 fold
Compound: CCc1cc(C)n2nc(-c3ccc(OCCF)cc3)c(CC(=O)N(CC)CC)c2n1 [3B, N,N-diethyl-2-(5-ethyl-2-(4-(2-fluoroethoxy)phenyl)-7-methylpyrazolo[1,5-a]pyrimidin-3-yl)acetamide]
saturation of ligand-bound state of TSPO (HSQC) [6]: completely saturated the ligand-bound state
